Source: ChEMBL document CHEMBL1126822, “7 alpha-Methyl- and 11 beta-ethoxy-substitution of [125I]-16 alpha-iodoestradiol: effect on estrogen receptor-mediated target tissue uptake” (J Med Chem, 1993)

Assays:
Rattus norvegicus [1] = experiment: Tissue uptake (spleen) of [125I]- after administration of [125I]-labeled compound to immature female rats (n=4) in the absence of 60 microg coinjected estradiol after 5 hours; type: ADME, organism-based; settings: in vivo
In short: (§1)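 Immature female Fischer rats, 24 days old, 55-60 g, unanesthetized in retention cages, got HPLC-purified n.c.a. 125I-labeled steroid (3 μCi, 111 kBq) by lateral tail vein. Dose was given in 200 μL saline with 9% ethanol and 1% Tween-80. Deep ether anesthesia, axillary artery cut; tissues KCl-washed, blotted, weighed, gamma-counted as % ID/g; variation as small-sample-corrected %CV.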

Rattus norvegicus [2] = experiment: Tissue uptake (spleen) of [125I]- after administration of [125I]-labeled compound to immature female rats (n=4) in the absence of 60 microg coinjected estradiol after 2 hours; type: ADME, organism-based; settings: in vivo; in short: as §1
Rattus norvegicus [3] = experiment: Tissue uptake (spleen) of [125I]- after administration of [125I]-labeled compound to immature female rats (n=3) in the presence of 60 microg coinjected estradiol after 1 hour; type: ADME, organism-based; settings: in vivo; in short: as §1
Rattus norvegicus [4] = experiment: Tissue uptake (uterus) of [125I]- after administration of [125I]-labeled compound to immature female rats (n=3) in the presence of 60 microg coinjected estradiol after 1 hour; type: ADME, organism-based; settings: in vivo; in short: as §1
Rattus norvegicus [5] = experiment: Tissue uptake (lungs) of [125I]- after administration of [125I]-labeled compound to immature female rats (n=3) in the absence of 60 microg coinjected estradiol after 24 hours; type: ADME, organism-based; settings: in vivo
In short: (§2)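 Immature female Fischer rats, 24 days old, 55-60 g, unanesthetized in retention cages, given HPLC-purified 125I-labeled steroid (3 μCi, 111 kBq) via lateral tail vein in 200 μL of 9% ethanol-saline with 1% Tween-80. The blocking group was coinjected with 60 μg unlabeled estradiol and sampled at 1 h. Animals were killed under ether at 0.5-24 h. Tissues were KCl-washed, blotted, weighed and gamma-counted. Results are % ID/g, with variation as small-sample-corrected %CV.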

Rattus norvegicus [6] = experiment: Tissue uptake (uterus) of [125I]- after administration of [125I]-labeled compound to immature female rats (n=4) in the absence of 60 microg coinjected estradiol after 5 hours; type: ADME, organism-based; settings: in vivo; in short: as §1
Rattus norvegicus [7] = experiment: Tissue uptake (lungs) of [125I]- after administration of [125I]-labeled compound to immature female rats (n=3) in the presence of 60 microg coinjected estradiol after 1 hour; type: ADME, organism-based; settings: in vivo; in short: as §2
Rattus norvegicus [8] = experiment: Tissue uptake (fat) of [125I]- after administration of [125I]-labeled compound to immature female rats (n=3) in the absence of 60 microg coinjected estradiol after 24 hours; type: ADME, organism-based; settings: in vivo; in short: as §2
Rattus norvegicus [9] = experiment: Tissue uptake (lungs) of [125I]- after administration of [125I]-labeled compound to immature female rats (n=5) in the absence of 60 microg coinjected estradiol after 1 hour; type: ADME, organism-based; settings: in vivo; in short: as §2
Rattus norvegicus [10] = experiment: Tissue uptake (thyroid) of [125I]- after administration of [125I]-labeled compound to immature female rats (n=3) in the absence of 60 microg coinjected estradiol after 24 hours; type: ADME, organism-based, Thyroid gland; settings: in vivo; in short: as §1
Rattus norvegicus [11] = experiment: Tissue uptake (liver) of [125I]- after administration of [125I]-labeled compound to immature female rats (n=3) in the presence of 60 microg coinjected estradiol after 1 hour; type: ADME, organism-based; settings: in vivo; in short: as §2
Rattus norvegicus [12] = experiment: Tissue uptake (uterus) of [125I]- after administration of [125I]-labeled compound to immature female rats (n=4) in the absence of 60 microg coinjected estradiol after 2 hours; type: ADME, organism-based; settings: in vivo; in short: as §1
Rattus norvegicus [13] = experiment: Tissue uptake (blood) of [125I]- after administration of [125I]-labeled compound to immature female rats (n=3) in the presence of 60 microg coinjected estradiol after 1 hour; type: ADME, organism-based; settings: in vivo; in short: as §2
Rattus norvegicus [14] = experiment: Tissue uptake (fat) of [125I]- after administration of [125I]-labeled compound to immature female rats (n=3) in the absence of 60 microg coinjected estradiol after 0.5 hours; type: ADME, organism-based; settings: in vivo; in short: as §2
Rattus norvegicus [15] = experiment: Tissue uptake (blood) of [125I]- after administration of [125I]-labeled compound to immature female rats (n=4) in the absence of 60 microg coinjected estradiol after 2 hours; type: ADME, organism-based; settings: in vivo; in short: as §2
Rattus norvegicus [16] = experiment: Tissue uptake (fat) of [125I]- after administration of [125I]-labeled compound to immature female rats (n=4) in the absence of 60 microg coinjected estradiol after 2 hours; type: ADME, organism-based; settings: in vivo; in short: as §2
Rattus norvegicus [17] = experiment: Tissue uptake (liver) of [125I]- after administration of [125I]-labeled compound to immature female rats (n=3) in the absence of 60 microg coinjected estradiol after 0.5 hours; type: ADME, organism-based; settings: in vivo; in short: as §2
Rattus norvegicus [18] = experiment: Tissue uptake (spleen) of [125I]- after administration of [125I]-labeled compound to immature female rats (n=3) in the absence of 60 microg coinjected estradiol after 24 hours; type: ADME, organism-based; settings: in vivo; in short: as §1
Rattus norvegicus [19] = experiment: Tissue uptake (blood) of [125I]- after administration of [125I]-labeled compound to immature female rats (n=5) in the absence of 60 microg coinjected estradiol after 1 hour; type: ADME, organism-based; settings: in vivo; in short: as §2
Rattus norvegicus [20] = experiment: Tissue uptake (liver) of [125I]- after administration of [125I]-labeled compound to immature female rats (n=5) in the absence of 60 microg coinjected estradiol after 1 hour; type: ADME, organism-based; settings: in vivo; in short: as §2
Rattus norvegicus [21] = experiment: Tissue uptake (kidneys) of [125I]- after administration of [125I]-labeled compound to immature female rats (n=5) in the absence of 60 microg coinjected estradiol after 1 hour; type: ADME, organism-based, Kidney; settings: in vivo; in short: as §2
Rattus norvegicus [22] = experiment: Tissue uptake (muscle) of [125I]- after administration of [125I]-labeled compound to immature female rats (n=5) in the absence of 60 microg coinjected estradiol after 1 hour; type: ADME, organism-based; settings: in vivo; in short: as §2
Rattus norvegicus [23] = experiment: Tissue uptake (liver) of [125I]- after administration of [125I]-labeled compound to immature female rats (n=4) in the absence of 60 microg coinjected estradiol after 2 hours; type: ADME, organism-based; settings: in vivo; in short: as §2
Rattus norvegicus [24] = experiment: Tissue uptake (kidneys) of [125I]- after administration of [125I]-labeled compound to immature female rats (n=3) in the presence of 60 microg coinjected estradiol after 1 hour; type: ADME, organism-based, Kidney; settings: in vivo; in short: as §2
[25] = target: Estrogen receptor (Mus musculus) (UniProt O08537+P19785); experiment: Binding affinity at murine estrogen receptor by [3H]estradiol displacement.; type: protein assay
Sequence of Estrogen receptor (Mus musculus) (O08537 whole entry, looked up): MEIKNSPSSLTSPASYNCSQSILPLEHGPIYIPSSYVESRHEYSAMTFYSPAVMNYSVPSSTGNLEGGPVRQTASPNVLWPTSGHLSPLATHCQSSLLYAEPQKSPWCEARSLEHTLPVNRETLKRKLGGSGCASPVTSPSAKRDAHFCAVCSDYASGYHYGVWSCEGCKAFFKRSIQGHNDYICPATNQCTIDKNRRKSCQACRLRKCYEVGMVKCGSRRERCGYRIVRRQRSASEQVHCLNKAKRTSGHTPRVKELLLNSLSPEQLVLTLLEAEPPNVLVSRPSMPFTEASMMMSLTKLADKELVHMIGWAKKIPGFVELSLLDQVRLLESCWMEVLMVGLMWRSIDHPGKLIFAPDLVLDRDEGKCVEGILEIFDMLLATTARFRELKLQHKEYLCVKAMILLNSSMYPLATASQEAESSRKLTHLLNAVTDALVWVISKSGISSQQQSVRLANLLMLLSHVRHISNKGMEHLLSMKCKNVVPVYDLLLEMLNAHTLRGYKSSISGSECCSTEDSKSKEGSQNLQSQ
Sequence of Estrogen receptor (Mus musculus) (P19785 whole entry, looked up): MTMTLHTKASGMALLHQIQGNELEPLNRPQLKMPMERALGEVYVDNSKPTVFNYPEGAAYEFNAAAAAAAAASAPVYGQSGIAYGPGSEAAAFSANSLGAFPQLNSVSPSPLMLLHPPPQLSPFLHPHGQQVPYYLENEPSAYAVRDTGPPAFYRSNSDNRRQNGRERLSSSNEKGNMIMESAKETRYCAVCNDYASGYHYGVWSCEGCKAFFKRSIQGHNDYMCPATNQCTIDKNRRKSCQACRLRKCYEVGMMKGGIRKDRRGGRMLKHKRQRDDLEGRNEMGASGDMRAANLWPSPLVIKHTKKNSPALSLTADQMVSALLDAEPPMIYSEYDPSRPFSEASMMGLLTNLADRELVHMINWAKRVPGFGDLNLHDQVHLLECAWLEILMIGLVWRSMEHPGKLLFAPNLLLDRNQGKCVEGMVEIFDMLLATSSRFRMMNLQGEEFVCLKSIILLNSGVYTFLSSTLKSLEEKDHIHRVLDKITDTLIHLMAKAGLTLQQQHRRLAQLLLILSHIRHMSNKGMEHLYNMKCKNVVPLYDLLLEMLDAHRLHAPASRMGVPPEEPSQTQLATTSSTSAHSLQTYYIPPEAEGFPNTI
In short: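 Competitive binding in murine uterine cytoplasmic extracts, incubated 18 h at 0-4 °C with 20 nM [3H]estradiol, with or without competing steroids from 2 nM to 20 μM. RBA = 100 × ratio of competitor to unlabeled estradiol concentration giving 50% competition of specific [3H]estradiol binding. Mean of three experiments with SD.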

Rattus norvegicus [26] = experiment: Tissue uptake (kidneys) of [125I]- after administration of [125I]-labeled compound to immature female rats (n=3) in the absence of 60 microg coinjected estradiol after 0.5 hours; type: ADME, organism-based, Kidney; settings: in vivo; in short: as §2
Rattus norvegicus [27] = experiment: Tissue uptake (spleen) of [125I]- after administration of [125I]-labeled compound to immature female rats (n=3) in the absence of 60 microg coinjected estradiol after 0.5 hours; type: ADME, organism-based; settings: in vivo; in short: as §1
Rattus norvegicus [28] = experiment: Tissue uptake (fat) of [125I]- after administration of [125I]-labeled compound to immature female rats (n=5) in the absence of 60 microg coinjected estradiol after 1 hour; type: ADME, organism-based; settings: in vivo; in short: as §2
Rattus norvegicus [29] = experiment: Tissue uptake (kidneys) of [125I]- after administration of [125I]-labeled compound to immature female rats (n=3) in the absence of 60 microg coinjected estradiol after 24 hours; type: ADME, organism-based, Kidney; settings: in vivo; in short: as §2
Rattus norvegicus [30] = experiment: Tissue uptake (muscle) of [125I]- after administration of [125I]-labeled compound to immature female rats (n=3) in the absence of 60 microg coinjected estradiol after 24 hours; type: ADME, organism-based; settings: in vivo; in short: as §2

Compound	ID/g (Rattus norvegicus [1]) [%]	ID/g (Rattus norvegicus [2]) [%]	ID/g (Rattus norvegicus [3]) [%]	ID/g (Rattus norvegicus [4]) [%]	ID/g (Rattus norvegicus [5]) [%]	ID/g (Rattus norvegicus [6]) [%]	ID/g (Rattus norvegicus [7]) [%]	ID/g (Rattus norvegicus [8]) [%]	ID/g (Rattus norvegicus [9]) [%]	ID/g (Rattus norvegicus [10]) [%]	ID/g (Rattus norvegicus [11]) [%]	ID/g (Rattus norvegicus [12]) [%]	ID/g (Rattus norvegicus [13]) [%]	ID/g (Rattus norvegicus [14]) [%]	ID/g (Rattus norvegicus [15]) [%]	ID/g (Rattus norvegicus [16]) [%]	ID/g (Rattus norvegicus [17]) [%]	ID/g (Rattus norvegicus [18]) [%]	ID/g (Rattus norvegicus [19]) [%]	ID/g (Rattus norvegicus [20]) [%]	further results
C[C@@H]1Cc2cc(O)ccc2[C@H]2CC[C@]3(C)[C@@H](O)[C@H](I)C[C@H]3[C@H]12	0.22	0.33	0.43	0.34	0.03	3.86	0.43	0.03	0.54	334.84	1.09	6.35	0.33	2.2	0.32	1.12	1.94	0.08	0.38	1.26	ID/g (Rattus norvegicus [21]): 0.83%; ID/g (Rattus norvegicus [22]): 0.32%; ID/g (Rattus norvegicus [23]): 1.09%; ID/g (Rattus norvegicus [24]): 0.51%; relative binding affinity (RBA) [25]: 55.2; ID/g (Rattus norvegicus [26]): 1.3%; ID/g (Rattus norvegicus [27]): 0.57%; ID/g (Rattus norvegicus [28]): 1.79%; ID/g (Rattus norvegicus [29]): 0.3%; ID/g (Rattus norvegicus [30]): 0.01%
CCO[C@H]1C[C@]2(C)[C@@H](O)[C@H](I)C[C@H]2[C@@H]2CCc3cc(O)ccc3[C@H]21	1.28	1.76	1.6	0.72	0.23	7.76	1.18	0.15	1.3	773.37	4.5	13.08	1.09	2.47	0.89	0.94	5.91	0.7	1.01	3.48	ID/g (Rattus norvegicus [21]): 1.83%; ID/g (Rattus norvegicus [22]): 0.69%; ID/g (Rattus norvegicus [23]): 3.24%; ID/g (Rattus norvegicus [24]): 1.61%; relative binding affinity (RBA) [25]: 16.5; ID/g (Rattus norvegicus [26]): 2.26%; ID/g (Rattus norvegicus [27]): 1.44%; ID/g (Rattus norvegicus [28]): 1.51%; ID/g (Rattus norvegicus [29]): 0.24%; ID/g (Rattus norvegicus [30]): 0.13%
